Measured values as given in ChEMBL document CHEMBL1123044, “Benzodiazepine receptor binding and anticonflict activity in a series of 3,6-disubstituted pyridazino[4,3-c]isoquinolines devoid of anticonvulsant properties” (J Med Chem, 1985).

What was measured:
[1] = Lethal dose analysed when administered intraperitoneally; format: toxicity, organism-based; conditions: mouse, in vivo, ip
How it was run: (§1)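 Acute toxicity was tested in male CD1 mice in groups of three per dose. Compounds were dispersed in 0.5% methocel and given ip at 10 mL/kg.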

[2] = test system: Rattus norvegicus; assay: In vivo minimal effective dose for anticonflict activity by intraperitoneal administration in rats by the Vogel conflict procedure.; format: functional; conditions: ip, read-out: MED
How it was run: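 Male Wistar rats deprived of food 24 h and water 48 h; 10 per dose given compound ip in 0.5% methocel (4 mL/kg) 30 min before test. After 15 s free drinking of sweetened milk, 0.3 mA shocks were delivered through the spout in alternating 5-s on/off cycles over 5 min; shocks counted.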

[3] = test system: Mus musculus; assay: Anticonvulsant activity against prevention of tonic extensor seizures in 50% mice in the presence of bicuculline (ip administration); format: functional
How it was run: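 Male CD1 mice, 10 per dose, given test compound ip in 0.5% methocel (10 mL/kg). Bicuculline, 2 mg/kg sc in aqueous solution, given 30 min later, following the metrazol protocol. ED50 is the dose preventing tonic extensor seizures in 50% of mice, obtained by Finney probit analysis with 95% confidence limits.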

[4] = test system: Mus musculus; assay: Anticonvulsant activity against prevention of tonic extensor seizures in 50% mice in the presence of metrazole (ip administration); format: functional
[5] = molecular target: GABA-A receptor; anion channel; assay: In vitro binding affinity against benzodiazepine receptor using [3H]diazepam as radioligand; format: protein-complex assay
[6] = molecular target: GABA-A receptor; anion channel (Rattus norvegicus) (UniProt O09028+P15431+P18506+P18508+P19969+P20236+P23574+P23576+P28471+P28473+P30191+P62813+P63079+P63138+Q91ZM7+Q9ES14); assay: Relative binding to GABA-A central benzodiazepine receptor in the presence and absence of 10e-4 M GABA (GABA shift); format: protein-complex assay
How it was run: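 Rat forebrain membranes incubated in triplicate with 0.4 nM [3H]flunitrazepam and varying ligand concentrations, with or without 0.1 mM GABA, 20 min at 37 °C. Specific binding: total minus binding with 1 μM unlabelled clonazepam. The ratio compares displacement curves obtained without versus with GABA.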

[7] = Lethal dose analysed in mice when administered intraperitoneally; format: toxicity, organism-based; conditions: mouse, in vivo, ip; how it was run: as §1
[8] = test system: Mus musculus; assay: Anticonvulsant activity against prevention of tonic extensor seizures in 50% mice in the presence of metrazole (ip administration); 0.11-0.28; format: functional
[9] = test system: Mus musculus; assay: Anticonvulsant activity against prevention of tonic extensor seizures in 50% mice in the presence of bicuculline (ip administration); 0.13-0.25; format: functional

| SMILES | LD50 [1] [mg/kg] | minimal effective dose [2] [mg/kg] | ED50 [3] [mg/kg] | ED50 [4] [mg/kg] | Ki [5] [nM] | GABA ratio [6] | LD50 [7] [mg/kg] | ED50 [8] [%] | ED50 [9] [%] |
| --- | --- | --- | --- | --- | --- | --- | --- | --- | --- |
| COc1ccc(-c2cc3nc(N4CCOCC4)c4ccccc4c3nn2)cc1 | > 600 | 30 | > 100 | > 100 | 402 | – | – | – | – |
| CN(C)c1nc2cc(-c3ccccc3)nnc2c2ccccc12 | > 600 | 10 | > 100 | > 100 | 28.4 | 1.2 | – | – | – |
| CC(O)CN(C)c1nc2cc(-c3ccccc3)nnc2c2ccccc12 (centres undefined) | 300 | 30 | > 50 | > 50 | 136 | 1.4 | – | – | – |
| Oc1nc2cc(-c3ccccc3)nnc2c2ccccc12 | – | – | – | – | 1700 | – | – | – | – |
| CN1CCN=C(c2ccccc2)c2cc(Cl)ccc21 [MEDAZEPAM] | – | – | – | – | 528 | 1.9 | – | – | – |
| COc1ccc(-c2cc3nc(N4CCC4)c4ccccc4c3nn2)cc1 | 600 | 30 | > 100 | > 100 | 69.6 | – | – | – | – |
| CCN(C)c1nc2cc(-c3ccccc3)nnc2c2ccccc12 | 300 | 10 | > 50 | > 50 | 65.2 | 1.5 | – | – | – |
| COc1ccc(-c2cc3nc(N4CCCC4)c4ccccc4c3nn2)cc1 | > 600 | 20 | > 100 | > 100 | 18.7 | – | – | – | – |
| COc1ccc(-c2cc3nc(N(C)CC(C)O)c4ccccc4c3nn2)cc1 (centres undefined) | > 600 | 30 | > 100 | > 100 | 221 | 1.4 | – | – | – |
| COCCN(CCOC)c1nc2cc(-c3ccc(OC)cc3)nnc2c2ccccc12 | > 600 | 10 | > 100 | > 100 | 1180 | 2 | – | – | – |
| COc1ccc(-c2cc3nc(N(C)C)c4ccccc4c3nn2)cc1 | > 600 | 10 | > 100 | > 100 | 63.3 | 1.7 | – | – | – |
| CCOc1nc2cc(-c3ccccc3)nnc2c2ccccc12 | – | – | – | – | 1500 | – | – | – | – |
| Clc1ccc(-c2cc3nc(N4CCCC4)c4ccccc4c3nn2)cc1 | – | – | – | – | 3480 | – | – | – | – |
| Cc1cc2nc(N3CCCC3)c3ccccc3c2nn1 | – | 20 | > 50 | > 50 | 245 | 1 | 200 | – | – |
| COc1ccc(-c2cc3nc(N4CCCCC4)c4ccccc4c3nn2)cc1 | > 600 | 10 | > 100 | > 100 | 658 | – | – | – | – |
| CC(C)Oc1nc2cc(-c3ccccc3)nnc2c2ccccc12 | – | – | – | – | 1900 | – | – | – | – |
| CC(O)CN(C)c1nc2cc(-c3ccc(Cl)cc3)nnc2c2ccccc12 (centres undefined) | – | – | – | – | 17800 | – | – | – | – |
| CN(C)c1nc2cc(-c3ccc(Cl)cc3)nnc2c2ccccc12 | – | – | – | – | 9300 | – | – | – | – |
| CN1C(=O)CN=C(c2ccccc2)c2cc(Cl)ccc21 [DIAZEPAM] | – | 0.5 | – | – | – | – | – | 0.2 | 0.18 |
| Clc1nc2cc(-c3ccccc3)nnc2c2ccccc12 | – | – | – | – | 6200 | – | – | – | – |
| c1ccc(-c2cc3ncc4ccccc4c3nn2)cc1 | – | – | – | – | 4000 | – | – | – | – |
| c1ccc(-c2cc3nc(N4CCOCC4)c4ccccc4c3nn2)cc1 | 200 | 15 | > 50 | > 50 | 152 | 1.4 | – | – | – |
| c1ccc(-c2cc3nc(N4CCCC4)c4ccccc4c3nn2)cc1 | 300 | 5 | > 50 | > 50 | 11.4 | 1.6 | – | – | – |
| COCCN(CCOC)c1nc2cc(-c3ccc(Cl)cc3)nnc2c2ccccc12 | – | – | – | – | 32500 | – | – | – | – |
| Cc1nnc2ccc(-c3cccc(C(F)(F)F)c3)nn12 [CI-218872] | – | – | – | – | 198 | – | – | – | – |
